Measurements: ChEMBL document CHEMBL4364245 (Eur J Med Chem, 2019)

Columns and labels:
[1] = Inhibition of influenza B virus (B/PHUKET/3073/2013)) Neuraminidase in using 4-MUNANA as substrate preincubated for 10 mins followed by substrate addition and measured after 40 mins by fluorescence based assay
Method in brief: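 Influenza B/PHUKET/3073/2013 NA, in MES buffer at pH 6.5 with CaCl₂, was preincubated with inhibitor for 10 min at 37°C. MUNANA substrate was added for 40 min at 37°C, and the reaction was stopped with 0.2 M glycine-NaOH at pH 10.2. Fluorescence was read at ex 365 / em 455 nm minus substrate blanks. IC50 was taken from % inhibition curves, mean ± SD of three experiments.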

[2] = biological target: Neuraminidase (Influenza A virus (A/Memphis/1/1971(H3N2)), UniProt P03471); assay: Inhibition of influenza A virus (A/Chicken/Hebei/LZF/2014(H5N2)) Neuraminidase N2 in using 4-MUNANA as substrate preincubated for 10 mins followed by substrate addition and measured after 40 mins by fluorescence based assay
Chain of Neuraminidase (Influenza A virus (A/Memphis/1/1971(H3N2)), UniProt P03471) (P03471 whole entry): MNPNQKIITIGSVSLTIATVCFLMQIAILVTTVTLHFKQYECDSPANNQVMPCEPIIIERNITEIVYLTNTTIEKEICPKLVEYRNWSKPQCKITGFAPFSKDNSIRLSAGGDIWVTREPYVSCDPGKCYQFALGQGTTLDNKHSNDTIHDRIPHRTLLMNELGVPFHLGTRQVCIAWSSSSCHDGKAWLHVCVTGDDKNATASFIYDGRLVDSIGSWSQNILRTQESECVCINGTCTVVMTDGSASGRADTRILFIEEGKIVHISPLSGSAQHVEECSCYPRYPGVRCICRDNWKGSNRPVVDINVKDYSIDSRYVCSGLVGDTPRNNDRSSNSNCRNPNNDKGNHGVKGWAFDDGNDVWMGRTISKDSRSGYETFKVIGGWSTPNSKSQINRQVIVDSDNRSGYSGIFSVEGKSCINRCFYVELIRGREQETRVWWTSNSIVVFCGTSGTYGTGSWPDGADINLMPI

Influenza A virus [3] = assay: Antiviral activity against Influenza A virus (A/Chicken/Hebei/LZF/2014(H5N2)) infected in CEF cells assessed as reduction in virus-induced cytopathic effect incubated for 48 hrs by CCK-8 assay; type: functional, organism-based
Influenza A virus [4] = assay: Antiviral activity against Influenza A virus (A/goose/Guangdong/SH7/2013(H5N1)) infected in CEF cells assessed as reduction in virus-induced cytopathic effect incubated for 48 hrs by CCK-8 assay; type: functional, organism-based
[5] = Cytotoxicity against chicken CEF cells assessed as reduction in cell viability incubated for 48 hrs by CCK8 assay; type: cell-based, Gallus gallus
Method in brief: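 Mock-infected chicken embryo fibroblasts received 2-fold serial dilutions of compound in DMEM with 1% FBS for 48 h at 37°C under 5% CO₂. Viability was read by CCK-8 (90 min, A450).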

SMILES | IC50 [1] [µM] | IC50 [2] [µM] | EC50 (Influenza A virus [3]) [µM] | EC50 (Influenza A virus [4]) [µM] | CC50 at 48 h [5] [µM]
CCC(CC)O[C@@H]1C=C(C(=O)NCc2ccc(Cl)cc2)C[C@H](NCc2ccc(SC)cc2)[C@H]1NC(C)=O | > 100 |  |  |  | 
CCC(CC)O[C@@H]1C=C(C(=O)NCc2ccc(C(=O)O)cc2)C[C@H](NCc2ccc(N3CCCC3)cc2)[C@H]1NC(C)=O |  | 4.7 |  |  | 
CCC(CC)O[C@@H]1C=C(C(=O)N[C@@H](C(=O)O)C(C)C)C[C@H](NCc2ccc(SC)cc2)[C@H]1NC(C)=O | > 100 |  | 26.6 | > 100 | > 200
CCC(CC)O[C@@H]1C=C(C(=O)NCc2ccc(F)cc2)C[C@H](NCc2ccc(N3CCCC3)cc2)[C@H]1NC(C)=O |  | 48.4 |  |  | 
CCC(CC)O[C@@H]1C=C(C(=O)N[C@@H](C(=O)O)C(C)C)C[C@H](NCc2ccc(N3CCCC3)cc2)[C@H]1NC(C)=O |  | 2.41 |  |  | 
CCC(CC)O[C@@H]1C=C(C(=O)NCc2ccc(Cl)cc2)C[C@H](NCc2ccc(N3CCCC3)cc2)[C@H]1NC(C)=O |  | 0.94 | > 100 | > 100 | 77.1
CCC(CC)O[C@@H]1C=C(C(=O)O)C[C@H](NCc2ccc(SC)cc2)[C@H]1NC(C)=O | 7.97 | 8.34 | 0.48 | 0.66 | > 200
CCC(CC)O[C@@H]1C=C(C(=O)NCc2ccc(C(=O)O)cc2)C[C@H](NCc2ccc(N(CC)CC)cc2)[C@H]1NC(C)=O |  | 13.3 |  |  | 
CCC(CC)O[C@@H]1C=C(C(=O)N[C@@H](C(=O)O)C(C)C)C[C@H](NCc2ccc(Sc3ccccc3)cc2)[C@H]1NC(C)=O | > 100 | > 100 |  |  | 
CCC(CC)O[C@@H]1C=C(C(=O)NCc2ccc(C(=O)O)cc2)C[C@H](NCc2ccc(Sc3ccccc3)cc2)[C@H]1NC(C)=O |  | > 100 |  |  | 
CCC(CC)O[C@@H]1C=C(C(=O)O)C[C@H](N)[C@H]1NC(C)=O [OSELTAMIVIR CARBOXYLATE] | 0.037 |  | 0.17 | 0.82 | > 200
